Screening data (PubChem BioAssay)
PMI act hi M6P – human PMI activators, high substrate, primary screen, biochemical, fluorescence intensity, near-saturating mannose 6-phosphate; coupled PMI enzyme assay, resazurin fluorescence, 20 min; active compounds read high; 1 = untreated enzyme, 0 = substrate-free blank; 190,000 tested, 0.34% active; Mannose-6-phosphate isomerase (Homo sapiens), P34949; AID 1216, 2008; activation factor at 20 µM;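 active = activation factor of 2 or more at 20 µM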
Target sequence (P34949 whole entry, looked up): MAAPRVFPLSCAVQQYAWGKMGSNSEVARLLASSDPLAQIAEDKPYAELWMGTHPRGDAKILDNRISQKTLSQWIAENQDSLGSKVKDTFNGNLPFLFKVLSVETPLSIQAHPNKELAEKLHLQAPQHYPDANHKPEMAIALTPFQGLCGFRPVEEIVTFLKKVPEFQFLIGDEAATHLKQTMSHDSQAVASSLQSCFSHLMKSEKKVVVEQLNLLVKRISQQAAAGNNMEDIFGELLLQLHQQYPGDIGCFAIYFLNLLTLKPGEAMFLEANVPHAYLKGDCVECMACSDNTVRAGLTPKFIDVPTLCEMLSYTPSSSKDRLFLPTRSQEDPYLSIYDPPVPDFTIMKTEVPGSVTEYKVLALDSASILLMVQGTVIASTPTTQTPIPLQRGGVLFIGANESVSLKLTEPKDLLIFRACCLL
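Test system: human phosphomannose isomerase with PGI, G6PDH, diaphorase coupling enzymes; Amount: PMI at 15 ng/mL final; Reagent: Mannose-6-phosphate 1.0 mM (near-saturating) plus 0.22 mM NADP+; Timing: 20 min, room temperature; Technique: resorufin fluorescence at Ex 544/Em 590 nm; Dosing: 20 µM single dose.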
TNAP inh no acc – human TNAP enzyme inhibitors, primary screen, biochemical, luminescent, no phosphate acceptor, uHTS | Alkaline phosphatase, tissue-nonspecific isozyme (Homo sapiens), P05186 | purified TNAP, CDP-star luminescence, 30 min | inhibition, % at 20 µM | 200,000 tested, 0.26% active;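 active = tissue-nonspecific alkaline phosphatase inhibition above about 50% at 20 µM in the single-dose screen, limit read from the data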;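 also: 0% = DMSO negative control and 100% = EDTA positive control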
TNAP inh hiacc – human TNAP enzyme inhibitors, primary screen, biochemical, luminescent, high phosphate acceptor level, uHTS. Alkaline phosphatase, tissue-nonspecific isozyme (Homo sapiens), P05186. purified TNAP, CDP-star luminescence, 1 M DEA. inhibition, % at 20 µM. 200,000 tested, 0.03% active. AID 1135, 2008;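 active = over 50% inhibition of tissue-nonspecific alkaline phosphatase at 20 µM in the single-dose screen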;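 also: plate controls were DMSO wells for no effect and EDTA-quenched wells as full inhibition for full effect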
PMI act – activators of human PMI, primary screen, biochemical, fluorescence intensity, near-Km mannose 6-phosphate | Mannose-6-phosphate isomerase (Homo sapiens), P34949 | purified human PMI, coupled resazurin fluorescence, 20 min; active compounds read high; 1 = vehicle control, 0 substrate-free wells | activation factor at 20 µM | 190,000 tested, 0.005% active;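 active = activation factor of 2 or more at 20 µM, relative to plate controls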
TNAP act hiacc – TNAP activators at high phosphate acceptor level, primary screen, biochemical, luminescence, uHTS; activation factor at 20 µM; Alkaline phosphatase, tissue-nonspecific isozyme (Homo sapiens), P05186; AID 1136, 2008; 200,000 tested, under 10 active; purified TNAP, CDP-star luminescence, 1 M DEA, 30 min; active compounds read high; 0 = EDTA background, 1 = DMSO-only activity;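 active = activation factor at least 2 at 20 µM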
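system = human TNAP | amount = enzyme diluted 1/800 final | reagent = 100 µM CDP-star substrate | signal = luminescent substrate turnover signal | dosing = one dose, 20 µM | benchmarks = EDTA negative control, DMSO positive control | measure = activation factor | timing = 30 min reaction, room temperature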
* = called active by the depositor. The list is not random: actives were taken first. Their share in the collection is about 0.64%.

SMILES | PMI act hi M6P | TNAP inh no acc | TNAP inh hiacc | PMI act | TNAP act hiacc
Cc1cc(C)c2nc(NCCCNC(=S)NCCCN(C)C)c(C#N)cc2c1 | 1.1 | -17 | -10 | 1.1 | 1.1
N#C/C(=C\c1ccc(O)c(O)c1)C(=O)N1CCCC1 | 1 | 73* | 26 | 0.6 | 0.7
NC(=O)c1c(NC(=O)CSc2nnc(-c3ccccc3)n2CC2CCCO2)sc2c1CCC2 (configuration not stated) | 0.8 | -10 | -2 | 0.8 | 1
Cc1ccc(-c2cc(C(=O)N/N=C/c3c(C)nn(-c4ccccc4)c3C)n[nH]2)s1 | 0.9 | 60* | 6 | 0.8 | 0.9
CC(=O)Oc1ccc(C(=O)[C@H]2[C@H]3C(=O)N(c4ccc5ccccc5c4)C(=O)[C@H]3[C@@H]3C=CC=NN32)cc1 | 2.1* | 15 | 2 | 1.6 | 1
O=C1c2ccccc2NC(c2cn[nH]c2-c2ccc(Cl)cc2)N1O (configuration not stated) | 2.2* | -22 | -4 | 1.7 | 1
Nc1n[nH]c(-c2ccccc2)n1 | 1 | 35 | -3 | 1 | 1
CSc1n[nH]c2nc3c(c(=O)n12)C1(CCCC1)Cc1ccccc1-3 | 2.2* | -5 | -7 | 1.6 | 1.1
CS(=O)(=O)c1ccc(C(=O)OCc2nnc(-c3ccc(Cl)cc3)o2)cc1[N+](=O)[O-] | 1 | 3 | 3 | 1.3 | 1
Cc1nc2nc(-c3ccccc3)cn2nc1C | 1.5 | -22 | -6 | 1.3 | 1.1
Cc1cc(O)c(/C=N/Nc2ccccc2Cl)c(=O)o1 | 2.2* | -12 | -3 | 1.4 | 1
O=[N+]([O-])c1ccc(/C=N/NS(=O)(=O)c2ccc(Cl)cc2)o1 | 2.2* | 17 | 2 | 1.6 | 1
COc1cccc(NC(=S)N/N=C2\CC3CCC2(C)C3(C)C)c1 (configuration not stated) | 1 | -3 | 1 | 0.9 | 1
CCOC(=O)C(C)c1nc2ccccc2[nH]c1=O (configuration not stated) | 0.9 | -4 | -1 | 0.9 | 1
COc1ccccc1N1CCN(C(=O)CSc2nc3ncnc(N)c3[nH]2)CC1 | 1.1 | 60* | -6 | 1 | 1.1
COc1cc(/C=C(\C#N)c2nn(CCO)c(N)c2C#N)cc(OC)c1OC | 2.2* | -12 | -7 | 1.6 | 1.1
Cc1ccc(C)c2[nH]c(=O)c(CN(Cc3ccco3)C(=S)NCC3CCCO3)cc12 (configuration not stated) | 1.3 | -6 | -4 | 1.2 | 1
Cc1cc(C)c2ccc(=S)[nH]c2n1 | 2.5* | -2 | -2 | 1.7 | 1
CCOC(=O)CC1=NN(c2ccccc2)C(=O)/C1=C\c1ccc(N(C)C)cc1 | 0.8 | 38 | 32 | 0.8 | 0.7
CCCCOc1ccc([N+](=O)[O-])cc1C(=O)O | 1 | -12 | -3 | 1.1 | 1
Cc1ccn2c(NC(=O)C(C)(C)Oc3ccc(Cl)cc3)c(-c3cccs3)nc2c1 | 0.9 | -27 | -4 | 0.8 | 1
Oc1c(Cl)cc(Cl)cc1C1=NNC(c2ccc(Cl)cc2)C1 (configuration not stated) | 2.6* | -6 | 1 | 1.8 | 1
COc1ccc(-c2nnn(CC(=O)NCCc3ccc(OC)c(OC)c3)n2)cc1 | 0.9 | -18 | -1 | 0.9 | 1
CCN1C/C(=C/c2ccc(OC)c(O)c2)C(=O)/C(=C/c2ccc(OC)c(O)c2)C1 | 0.6 | 56* | 39 | 1 | 0.6
Nn1c(-c2ccccc2Cl)nnc1-c1ccccc1Cl | 2.2* | 3 | -1 | 1.7 | 1
COc1ccc(Nc2nc(N)nc(CSc3n[nH]c(-c4ccccc4)n3)n2)cc1 | 1 | 81* | -4 | 1 | 1
CC(=O)C1=C(C)N(Cc2ccccc2)C(=O)N[C@@H]1c1cccc(C(F)(F)F)c1 | 1.1 | -8 | -1 | 1.2 | 1
C/C(=N\NC(=O)C1(C)CC1(Br)Br)c1ccc(NC(=O)c2ccc(C)o2)cc1 (configuration not stated) | 1 | 1 | -5 | 1 | 1
